# Assay results: ChEMBL document CHEMBL1122518, “N-benzylpiperazino derivatives of 3-nitro-4-hydroxycoumarin with H1 antihistamine and mast cell stabilizing properties” (J Med Chem, 1984)
# The source made the active and inactive calls. The rule behind the calls is not given here.
# What was measured:
# Histamine H1 receptor = Histamine H1 receptor (Cavia porcellus, UniProt P31389); experiment: H1-antihistamine activity on guinea pig ileum; type: functional, tissue-based; details: read-out: pA2 (converted)
# How it was run: (§1)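 Isolated guinea pig ileum under about 1 g tension, isotonic recording, histamine contractions. Method a: histamine curves repeated at rising antagonist levels in Tyrode; pA2 from a Schild plot of log(CR−1). Methods b/c: antagonist given 10 min (b) or 30 s (c) before double the ~50%-response histamine dose.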
# Rattus norvegicus [1] = species on record: Rattus norvegicus; experiment: Ability to inhibit the release of extravasated dye in the rat peritoneal fluids by 50%; type: functional, organism-based
# How it was run: (§2)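 Rats sensitized ip with 2 mL of 1:5 rat antiserum in isotonic saline. 2 h later, 0.3 mL 5% Pontamine Sky Blue given iv, then after 30 s ip challenge with 5 mL Tyrode (heparin 50 μg/mL, ovalbumin 0.4 mg/mL). Compound ip in 1 mL saline 30 s before antigen; dose expressed as concentration in the 6 mL injected. Peritoneal fluid collected 5 min post-challenge.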
# Rattus norvegicus [2] = species on record: Rattus norvegicus; experiment: Ability to inhibit the release of histamine in the rat peritoneal fluids by 50%; type: functional, organism-based; how it was run: as §2
# [3] = molecular target: Histamine H1 receptor (Cavia porcellus) (UniProt P31389); experiment: H1-antihistamine activity on guinea pig ileum; Inactive; type: functional, tissue-based; how it was run: as §1
# Sequence of Histamine H1 receptor (Cavia porcellus) (P31389 whole entry): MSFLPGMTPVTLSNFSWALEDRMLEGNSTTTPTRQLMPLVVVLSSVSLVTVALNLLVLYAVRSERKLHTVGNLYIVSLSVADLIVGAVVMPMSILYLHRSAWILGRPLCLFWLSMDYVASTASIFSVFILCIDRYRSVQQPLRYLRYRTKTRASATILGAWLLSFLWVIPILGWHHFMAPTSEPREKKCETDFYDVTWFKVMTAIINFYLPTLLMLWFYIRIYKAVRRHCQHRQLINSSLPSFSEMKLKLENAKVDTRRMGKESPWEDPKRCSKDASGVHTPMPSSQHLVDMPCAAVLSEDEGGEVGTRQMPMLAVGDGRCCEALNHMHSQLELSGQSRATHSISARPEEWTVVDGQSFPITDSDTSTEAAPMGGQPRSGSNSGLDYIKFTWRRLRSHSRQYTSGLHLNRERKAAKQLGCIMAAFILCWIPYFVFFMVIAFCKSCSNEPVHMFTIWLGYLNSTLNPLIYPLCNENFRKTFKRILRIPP
# Sequence of Histamine H1 receptor (P31389 whole entry): as above
SMILES,Kb (Histamine H1 receptor) [µM],IC50 (Rattus norvegicus [1]) [µM],IC50 (Rattus norvegicus [2]) [µM],pA2 [3]
CN1CCN(CCCOc2ccc3c(O)c([N+](=O)[O-])c(=O)oc3c2)CC1,100,13,< 2,
O=c1oc2cc(OCCN3CCN(Cc4ccc(Cl)cc4)CC3)ccc2c(O)c1[N+](=O)[O-],0.158,100,,
O=C(O)c1cc(=O)c2c(OCC(O)COc3cccc4oc(C(=O)O)cc(=O)c34)cccc2o1 [CROMOLYN SODIUM],,5.8,0.74,inactive
O=c1oc2cc(OCC(O)CN3CCN(Cc4ccc(Cl)cc4)CC3)ccc2c(O)c1[N+](=O)[O-] (stereo not drawn),,20,< 2,
CN1CCC(=C2c3ccccc3CC(=O)c3sccc32)CC1 [KETOTIFEN],,9.1,> 200,
O=c1oc2cc(OCCCN3CCN(Cc4ccccc4)CC3)ccc2c(O)c1[N+](=O)[O-],,> 200,28,
O=c1oc2cc(CN3CCN(Cc4ccc(Cl)cc4)CC3)ccc2c(O)c1[N+](=O)[O-],,83,14,
COc1ccc(CN(CCN(C)C)c2ccccn2)cc1 [PYRILAMINE],,29,> 200,
CCCc1c(OCC(O)CN2CCN(Cc3ccc(Cl)cc3)CC2)ccc2c(O)c([N+](=O)[O-])c(=O)oc12 (stereo not drawn),,16,2.6,
O=c1oc2cc(OCCCN3CCN(Cc4ccc(Cl)cc4)CC3)ccc2c(O)c1[N+](=O)[O-],0.001,5.8,1.9,
